Measurements reported in PMC11342405 (Bioorganic & medicinal chemistry, 2024).
Entries after “also recorded” stand apart in the source; their conditions may differ.

Experiments:
HEK-293 cells = assay: Anti-proliferative MTT assay, non-cancerous HEK-293 cells; type: cell-based; details: Homo sapiens, HEK293, 72 h, read-out: HEK-293 IC50
In short: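 HEK-293 cells grown in DMEM with 10% FBS and 1% penicillin/streptomycin, seeded at 2.5 x 10^4 cells/well and allowed 24 h before dosing. Compound (DMSO stock) given at increasing concentrations for 72 h at 37 °C, 5% CO2. MTT (5.4 mg/mL dye solution) was added for 3 h, formazan dissolved in DMSO, and absorbance read at 570 nm. Replicates 6-8; IC50 derived from concentration-response data.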

gankyrin [1] = biological target: T1, gankyrin (Homo sapiens, UniProt O75832); assay: Circular dichroism of gankyrin; type: binding; details: 10 μM gankyrin, 1-100 μM compound, 25 °C
T1 sequence (O75832 1-226): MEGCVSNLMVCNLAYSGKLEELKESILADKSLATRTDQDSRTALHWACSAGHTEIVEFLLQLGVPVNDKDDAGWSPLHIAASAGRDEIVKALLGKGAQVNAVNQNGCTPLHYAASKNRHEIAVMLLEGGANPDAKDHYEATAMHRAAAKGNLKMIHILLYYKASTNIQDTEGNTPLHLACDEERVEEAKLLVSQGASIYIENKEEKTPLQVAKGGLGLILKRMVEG
In short: (§1)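 Recombinant His-tagged protein was expressed in E. coli LOBSTR BL21(DE3) (0.5 mM IPTG, 37 °C, 16 h) and Ni-affinity purified. The tag was removed with TEV, followed by a second HisTrap pass and gel filtration if needed. 10 μM protein in 25 mM Tris, 50 mM NaCl, pH 7.4, alone or with 1, 10 or 100 μM compound. Spectra 195–260 nm in a 1 mm quartz cuvette, six accumulations, 25 °C; α-helical content monitored; triplicate samples.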

ANKRA2 = biological target: T2, ANKRA2 (Homo sapiens, UniProt Q9H9E1); assay: Circular dichroism of ANKRA2; type: binding; details: 10 μM ANKRA2, 1-100 μM compound, 25 °C
T2 sequence (Q9H9E1 152-313 limits assumed): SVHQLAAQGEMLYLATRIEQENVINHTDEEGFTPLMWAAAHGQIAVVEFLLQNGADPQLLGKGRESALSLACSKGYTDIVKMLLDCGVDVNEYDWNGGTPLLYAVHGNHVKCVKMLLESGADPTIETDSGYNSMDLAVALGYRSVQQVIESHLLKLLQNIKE
In short: as §1

gankyrin [2] = biological target: T1, gankyrin; assay: Cellular thermal shift assay; type: cell-based; details: HuH6 cells treated at anti-proliferative IC50 for 5 h, 50-65 °C
In short: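 HuH6 cells were exposed to test compound (0.25% DMSO final) or DMSO alone for 5 h, harvested, split into six aliquots and heated at 50, 53, 56, 59, 62 or 65 °C. Lysis was in RIPA with protease/phosphatase inhibitors, 60 min on ice. 15 μg protein was run on reducing SDS-PAGE, transferred to PVDF and probed for gankyrin, with β-actin as reference; HRP secondary and ECL detection.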

[3] = system: Rb, p53 and gankyrin levels in HuH6 cells; assay: Western blot analysis of TSP levels in HuH6 cells; type: cell-based; details: 48 h
In short: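 HuH6 cells in 10 cm dishes were exposed to varying compound concentrations (0.25% DMSO final) or DMSO only for 48 h. Cells were harvested in cold PBS and lysed in RIPA with protease/phosphatase inhibitors, 60 min on ice. 15 μg protein was resolved under reducing conditions, transferred to PVDF and probed for p53, Rb and gankyrin, with cyclophilin as reference; HRP secondaries, ECL detection. Run in duplicate.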

HuH6 cells = assay: Cell cycle analysis by flow cytometry in HuH6 cells; type: cell-based; details: 3.3 μM, 72 h, vs DMSO
In short: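 HuH6 cells in 10 cm dishes were exposed to test compound or vehicle (0.25% DMSO final) for 72 h. Cells were harvested in cold PBS, normalized, fixed in 70% ethanol at −20 °C overnight, then stained with PI/RNase for 30 min at 37 °C. DNA content was measured by flow cytometry. Mean ± SD, n = 3; one-way ANOVA, P < 0.05 significant.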

Structure (SMILES) | IC50 (HEK-293 cells) | effect on gankyrin secondary structure / 3D fold (CD spectra) (gankyrin [1]) | effect on ANKRA2 secondary structure / 3D fold (CD spectra) (ANKRA2) | gankyrin thermal stability (CETSA) (gankyrin [2]) | Rb and p53 levels (western blot) [3] | gankyrin levels (western blot) [3] | number of cells in the G0-G1 phase (HuH6 cells) | number of cells in the S phase (HuH6 cells)
COC(=O)c1ccc(C(=O)NCCCNC(=O)c2ccc(C(=O)OC)cc2)cc1 [Compound 10d, Dimethyl 4,4'-((propane-1,3-diylbis(azanediyl))bis(carbonyl))dibenzoate] | > 50 µM | reduction in secondary structure content; also recorded: significant loss of gankyrin structural integrity | no changes in secondary structure content; also recorded: no significant global structure change | – | – | – | – | –
COC(=O)c1ccc(NC(=O)CCC(=O)Nc2ccc(C(=O)OC)cc2)cc1 [Compound 13d, Dimethyl 4,4'-(succinylbis(azanediyl))dibenzoate] | > 50 µM | decline in secondary structure content; also recorded: significant loss of gankyrin structural integrity | no alterations in secondary structure content; also recorded: no significant global structure change | bind and thermally stabilize gankyrin | increase in both Rb and p53 levels | relatively constant | significant increase | significant decrease
